# Experimental data: ChEMBL document CHEMBL1828627, “High-throughput-screening-based identification and structure-activity relationship characterization defined (S)-2-(1-aminoisobutyl)-1-(3-chlorobenzyl)benzimidazole as a highly antimycotic agent nontoxic to cell lines” (J Med Chem, 2011)
# Active and inactive are the calls of the source.
# How the values were obtained:
# [1] = Selectivity index of CC50 for human HeLa cells to IC50 for Candida albicans SC5314 infected in HeLa cells
# How it was run: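 Selectivity index calculated as CC50/IC50. CC50 is the half-maximal cytotoxic concentration in HeLa cells; IC50 is the half-maximal antimycotic concentration in the C. albicans–infected HeLa assay. Both come from 5-day fluorescein diacetate viability readouts.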
# [2] = Cytotoxicity against human HeLa cells assessed as cell viability after 5 days by fluorescein diacetate assay; type: cell-based
# Candida albicans [3] = experiment: Antifungal activity against Candida albicans SC5314 infected in HeLa cells after 5 days by fluorescein diacetate assay; type: functional, organism-based; settings: Candida albicans, SC5314, HeLa, 120 h; read-out: IC50
# How it was run: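 HeLa cells co-incubated with C. albicans and compound for 5 days. Dose–response from resynthesized compounds. Host-cell viability checked microscopically at 18 h, then quantified at day 5 by fluorescein diacetate conversion to a fluorophore by live cells. Wells also inspected visually for yeast growth. Controls: untreated uninfected HeLa (~100%) and untreated infected HeLa (~0%). IC50 derived from infected cells; CC50 as half-maximal cytotoxic concentration.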
# Candida albicans [4] = experiment: Antifungal activity against Candida albicans SC5314 infected in HeLa cells at 20 uM after 5 days by fluorescein diacetate assay; type: functional, organism-based
# How it was run: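 Primary HTS: HeLa cells co-incubated with C. albicans plus a single compound at ~20 μM for 5 days. Viability checked microscopically at 18 h and quantified at day 5 by fluorescein diacetate fluorescence. Wells also scanned visually for yeast growth. Hit criterion: >40% signal relative to the uninfected untreated HeLa (~100%) and infected untreated HeLa (~0%) controls.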
# Candida albicans [5] = experiment: Antifungal activity against Candida albicans DSMZ 11949 by broth dilution method; type: functional
# How it was run: (§1)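 MICs by broth microdilution following CLSI M27-A3 for yeasts, with fluconazole as the reference antifungal. Panel covered type strains and clinical isolates of Candida spp. (21 strains). Reference control strains: C. albicans DSMZ 11949, C. glabrata ATCC 90030, C. parapsilosis 22019 and 90018, Issatchenkia orientalis ATCC 6258. MIC in μg/mL; averages given as geometric means.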
# Nakaseomyces glabratus [6] = experiment: Antifungal activity against Candida glabrata ATCC 90030 by broth dilution method; type: functional; how it was run: as §1
# Candida parapsilosis [7] = experiment: Antifungal activity against Candida parapsilosis 22019 by broth dilution method; type: functional; settings: Lodderomyces parapsilosis; how it was run: as §1
# Candida parapsilosis [8] = experiment: Antifungal activity against Candida parapsilosis 90018 by broth dilution method; type: functional; settings: Lodderomyces parapsilosis; how it was run: as §1
# Pichia kudriavzevii = experiment: Antifungal activity against Issatchenkia orientalis ATCC 6258 by broth dilution method; type: functional; how it was run: as §1
# Nakaseomyces glabratus [9] = experiment: Antifungal activity against Candida glabrata AN 8626 by broth dilution method; type: functional; how it was run: as §1
# Nakaseomyces glabratus [10] = experiment: Antifungal activity against Candida glabrata CG 7 by broth dilution method; type: functional; how it was run: as §1
# Candida albicans [11] = experiment: Antifungal activity against Candida albicans CA20 by broth dilution method; type: functional; how it was run: as §1
# Candida albicans [12] = experiment: Antifungal activity against Candida albicans CA21 by broth dilution method; type: functional; how it was run: as §1
# Candida albicans [13] = experiment: Antifungal activity against Candida albicans MY 2902/2008 by broth dilution method; type: functional; how it was run: as §1
# Candida albicans [14] = experiment: Antifungal activity against Candida albicans SCS 71865 L by broth dilution method; type: functional; how it was run: as §1
# Candida albicans [15] = experiment: Antifungal activity against Candida albicans Jg 32570 by broth dilution method; type: functional; how it was run: as §1
# Candida albicans [16] = experiment: Antifungal activity against Candida albicans AM2001/2007 by broth dilution method; type: functional; how it was run: as §1
# Candida albicans [17] = experiment: Antifungal activity against Candida albicans AN 1699 by broth dilution method; type: functional; how it was run: as §1
# Candida albicans [18] = experiment: Antifungal activity against Candida albicans AN 1994 by broth dilution method; type: functional; how it was run: as §1
# Candida tropicalis = experiment: Antifungal activity against Candida tropicalis AN 1946 by broth dilution method; type: functional; how it was run: as §1
# Candida albicans [19] = experiment: Antifungal activity against Candida albicans AN 562 by broth dilution method; type: functional; how it was run: as §1
# Candida albicans [20] = experiment: Antifungal activity against Candida albicans VB 1723 by broth dilution method; type: functional; how it was run: as §1
# Candida albicans [21] = experiment: Antifungal activity against Candida albicans AN 3156 by broth dilution method; type: functional; how it was run: as §1
# Candida parapsilosis [22] = experiment: Antifungal activity against Candida parapsilosis AN 5485 by broth dilution method; type: functional; settings: Lodderomyces parapsilosis; how it was run: as §1
# Candida parapsilosis [23] = experiment: Antifungal activity against Candida parapsilosis AV 7675 by broth dilution method; type: functional; settings: Lodderomyces parapsilosis; how it was run: as §1
SMILES,Ratio CC50/IC50 [1],CC50 at 120 h [2] [µM],IC50 (Candida albicans [3]) [µM],inhibition (Candida albicans [4]),MIC (Candida albicans [5]) [µg/mL],MIC (Nakaseomyces glabratus [6]) [µg/mL],MIC (Candida parapsilosis [7]) [µg/mL],MIC (Candida parapsilosis [8]) [µg/mL],MIC (Pichia kudriavzevii) [µg/mL],MIC (Nakaseomyces glabratus [9]) [µg/mL],MIC (Nakaseomyces glabratus [10]) [µg/mL],MIC (Candida albicans [11]) [µg/mL],MIC (Candida albicans [12]) [µg/mL],MIC (Candida albicans [13]) [µg/mL],MIC (Candida albicans [14]) [µg/mL],MIC (Candida albicans [15]) [µg/mL],MIC (Candida albicans [16]) [µg/mL],MIC (Candida albicans [17]) [µg/mL],MIC (Candida albicans [18]) [µg/mL],MIC (Candida tropicalis) [µg/mL],also measured
CC(C)C[C@H](N)c1nc2ccccc2n1Cc1ccc(Cl)cc1,9,36,4,inactive,,,,,,,,,,,,,,,,,
Cc1cccc(Cn2c([C@@H](N)C(C)C)nc3ccccc32)c1,3.2,10.6,3.3,inactive,16,0.25,1,1,1,0.125,32,0.125,0.5,32,32,128,16,64,32,8,MIC (Candida albicans [19]): 32 µg/mL; MIC (Candida albicans [20]): 32 µg/mL; MIC (Candida albicans [21]): 32 µg/mL; MIC (Candida parapsilosis [22]): 2 µg/mL; MIC (Candida parapsilosis [23]): 128 µg/mL
C[C@H](N)c1nc2ccccc2n1Cc1cccc(Cl)c1,2.5,19.3,7.8,inactive,4,8,4,4,4,4,8,0.125,0.125,0.5,8,128,8,16,16,8,MIC (Candida albicans [19]): 16 µg/mL; MIC (Candida albicans [20]): 1 µg/mL; MIC (Candida albicans [21]): 16 µg/mL; MIC (Candida parapsilosis [22]): 8 µg/mL; MIC (Candida parapsilosis [23]): 128 µg/mL
CC(C)[C@H](N)c1nc2ccccc2n1Cc1cccc(Cl)c1,130,97.5,0.75,,2,0.125,2,0.5,0.5,0.125,2,0.125,0.125,16,64,16,0.25,32,16,4,MIC (Candida albicans [19]): 16 µg/mL; MIC (Candida albicans [20]): 0.25 µg/mL; MIC (Candida albicans [21]): 16 µg/mL; MIC (Candida parapsilosis [22]): 1 µg/mL; MIC (Candida parapsilosis [23]): 8 µg/mL
CC(C)(N)c1nc2ccccc2n1Cc1ccc(Cl)cc1,10,50,5,inactive,,,,,,,,,,,,,,,,,
CC(C)[C@H](N)c1nc2ccccc2n1Cc1cccc(F)c1,9.4,20.6,2.2,inactive,16,8,16,16,16,16,64,0.125,0.125,16,16,128,4,16,2,32,MIC (Candida albicans [19]): 16 µg/mL; MIC (Candida albicans [20]): 4 µg/mL; MIC (Candida albicans [21]): 16 µg/mL; MIC (Candida parapsilosis [22]): 16 µg/mL; MIC (Candida parapsilosis [23]): 128 µg/mL
